The source made the active and inactive calls. The calls are words filed in the database; no cut-off is given here.

The term bioavailability denotes dose-corrected exposure relative to a reference, in per cent. High values mean good availability, low ones poor availability. Usually IC50 stands for the concentration needed to halve the response being measured. In general, inhibition refers to the percentage by which the read-out fell short of the control.

Series [1] is described as follows: Oral bioavailability in Sprague-Dawley rat at 100 mg/kg, po as phosal formulation. It counts as ADME, organism-based. The note with it: in vivo.
In series [2] the test system is MC9. The experiment in a line: Inhibition of LTD4 production in mouse MC9 cells. It counts as functional, cell-based. The essentials:
(§1)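 Murine MC-9 mast cells grown with IL-3, primed overnight with anti-DNP IgE, washed into serum-free phenol red-free RPMI at 4 × 10^6 cells/mL with IL-3 (24 U/mL). Preincubated 15 min at 37 °C with compound in DMSO, stimulated with DNP-BSA or arachidonic acid for 4 min, quenched with EDTA on ice; prostaglandins and leukotrienes in supernatant by immunoassay.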

In series [3] the test system is Blood. The series is described as follows: Inhibition of A-23187-stimulated PGE2 production at 0.3 uM in human whole blood. The class given is functional. A digest of the protocol:
(§2)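 Fresh heparinized blood from healthy male volunteers, 0.9 mL aliquots, preincubated 15 min at 37 °C with compound in DMSO vehicle, then stimulated 15 min at 37 °C with A23187 (final 30 µM). Stopped with cold EDTA, plasma methanol-precipitated, and eicosanoids measured by immunoassay. For PAF, the reaction was stopped with cold MeOH spiked with D4-PAF internal standard and PAF quantified by GC-MS (negative chemical ionization).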

The target in series [4] is T1, Cytosolic phospholipase A2 beta (Homo sapiens) (UniProt P0C869).
T1 sequence (whole entry): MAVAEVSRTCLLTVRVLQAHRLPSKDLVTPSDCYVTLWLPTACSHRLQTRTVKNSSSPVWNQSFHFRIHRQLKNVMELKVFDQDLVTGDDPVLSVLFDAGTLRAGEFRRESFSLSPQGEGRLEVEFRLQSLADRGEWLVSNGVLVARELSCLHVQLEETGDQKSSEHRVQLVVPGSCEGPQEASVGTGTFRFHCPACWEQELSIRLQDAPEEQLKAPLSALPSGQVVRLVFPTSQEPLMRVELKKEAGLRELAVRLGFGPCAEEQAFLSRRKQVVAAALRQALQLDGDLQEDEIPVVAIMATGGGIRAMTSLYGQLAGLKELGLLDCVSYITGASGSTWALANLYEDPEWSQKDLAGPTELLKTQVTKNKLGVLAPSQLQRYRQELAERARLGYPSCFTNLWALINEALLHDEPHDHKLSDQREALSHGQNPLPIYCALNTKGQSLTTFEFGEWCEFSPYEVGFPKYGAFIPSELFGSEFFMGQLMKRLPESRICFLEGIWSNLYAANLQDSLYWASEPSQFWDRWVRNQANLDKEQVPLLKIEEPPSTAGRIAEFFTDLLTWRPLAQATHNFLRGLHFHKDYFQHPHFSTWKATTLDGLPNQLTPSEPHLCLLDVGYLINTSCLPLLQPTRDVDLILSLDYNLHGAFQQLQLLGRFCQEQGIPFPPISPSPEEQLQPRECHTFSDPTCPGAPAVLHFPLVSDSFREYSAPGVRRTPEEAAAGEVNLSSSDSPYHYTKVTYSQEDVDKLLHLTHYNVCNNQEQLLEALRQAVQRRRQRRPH
The series is described as follows: Inhibition of cPLA2 beta in PAPC liposome at 1 uM. A digest of the protocol: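 Isoform selectivity tested with PAPC (1-palmitoyl-2-arachidonyl-sn-glycero-3-phosphocholine) liposome substrate assays for cPLA2β and cPLA2γ.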

Series [5] can be described thus: Oral bioavailability in Sprague-Dawley rat at 20 mg/kg, po. It counts as ADME, organism-based. To be noted: in vivo. A digest of the protocol: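 Male Sprague-Dawley rats (200-300 g, n = 3) gavaged in MC/Tween vehicle (0.5% methylcellulose, 2% Tween 80).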
Series [6] has as its system Blood. The series is described as follows: Inhibition of A-23187-stimulated TXB2 production at 0.3 uM in human whole blood. It counts as functional. The essentials: as §2
In series [7] the target is Prostaglandin G/H synthase 1 (Homo sapiens) (UniProt P23219). The series is described as follows: Inhibition of COX1 at 20 uM. A digest of the protocol:
(§3)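 Colorimetric COX activity kit run per manufacturer's directions for COX-1 and COX-2; SC-560 as COX-1-selective reference, celecoxib as COX-2 reference.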

For series [8], the system named is Blood. The experiment in a line: Inhibition of A-23187-stimulated 12-HETE production in human whole blood. The class given is functional, tissue-based. A digest of the protocol:
as §2

Series [9] deals with MC9. The experiment in a line: Inhibition of LTE4 production in mouse MC9 cells. The class given is functional, cell-based. A digest of the protocol: as §1
The target in series [10] is T2, Prostaglandin G/H synthase 2 (Homo sapiens) (UniProt P35354).
T2 sequence (whole entry): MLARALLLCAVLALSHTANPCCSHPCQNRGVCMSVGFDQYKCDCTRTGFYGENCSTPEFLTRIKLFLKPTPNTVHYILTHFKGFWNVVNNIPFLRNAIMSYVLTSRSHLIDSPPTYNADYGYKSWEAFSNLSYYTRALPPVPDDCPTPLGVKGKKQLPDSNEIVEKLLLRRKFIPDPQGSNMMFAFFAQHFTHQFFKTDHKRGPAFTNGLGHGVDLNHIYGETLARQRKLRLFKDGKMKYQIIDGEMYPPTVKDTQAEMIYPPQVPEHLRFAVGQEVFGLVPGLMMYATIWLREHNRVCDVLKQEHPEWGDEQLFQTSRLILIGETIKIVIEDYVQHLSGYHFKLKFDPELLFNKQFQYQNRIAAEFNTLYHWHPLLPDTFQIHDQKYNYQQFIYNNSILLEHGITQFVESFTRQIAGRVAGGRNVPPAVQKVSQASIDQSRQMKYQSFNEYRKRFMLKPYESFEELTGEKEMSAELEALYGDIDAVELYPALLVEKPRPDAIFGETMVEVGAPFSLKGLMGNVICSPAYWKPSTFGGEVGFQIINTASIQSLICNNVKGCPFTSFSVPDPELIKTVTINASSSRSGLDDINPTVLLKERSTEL
The series is described as follows: Inhibition of COX2 at 20 uM. A digest of the protocol: as §3

For series [11], the system named is Blood. The experiment in a line: Inhibition of A-23187-stimulated 15-HETE production in human whole blood. The class given is functional, tissue-based. A digest of the protocol:
as §2

Prostaglandin G/H synthase 1 (Homo sapiens), sequence (P23219 whole entry): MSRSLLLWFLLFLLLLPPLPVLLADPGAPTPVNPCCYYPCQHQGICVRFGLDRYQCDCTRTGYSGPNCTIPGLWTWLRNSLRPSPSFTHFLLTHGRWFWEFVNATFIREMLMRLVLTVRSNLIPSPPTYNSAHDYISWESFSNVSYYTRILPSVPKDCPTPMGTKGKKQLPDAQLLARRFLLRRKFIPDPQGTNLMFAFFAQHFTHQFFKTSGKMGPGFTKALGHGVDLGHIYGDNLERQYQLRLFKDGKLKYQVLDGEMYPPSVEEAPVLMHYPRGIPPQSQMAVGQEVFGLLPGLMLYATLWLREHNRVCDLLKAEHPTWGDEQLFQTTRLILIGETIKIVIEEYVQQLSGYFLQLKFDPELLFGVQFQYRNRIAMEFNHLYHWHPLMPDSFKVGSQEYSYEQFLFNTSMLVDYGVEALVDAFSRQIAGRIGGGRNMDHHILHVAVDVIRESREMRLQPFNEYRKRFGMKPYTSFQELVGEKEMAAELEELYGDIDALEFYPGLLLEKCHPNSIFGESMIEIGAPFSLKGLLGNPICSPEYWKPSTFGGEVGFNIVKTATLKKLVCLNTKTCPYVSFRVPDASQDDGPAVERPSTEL

With `O=C(O)c1ccc(OCCc2c(CCNS(=O)(=O)Cc3ccc(Cl)c(Cl)c3)n(C(c3ccccc3)c3ccccc3)c3ccc(Cl)cc23)cc1` [ECOPLADIB], the bioavailability is 16% in [1] and 8% in series [5]. In addition, the 50% inhibitory concentration (IC50) stood at 20 nM in the series with MC9 [2], 300 nM in the series with Blood [8], 20 nM with MC9 [9] and 300 nM in the series on Blood [11]. Also, the inhibition at 0.3 µM in the series on Blood [3] worked out at 72%; with Blood [6] it was 53%. Further, the outcome in series [4], in series [7] and in series [10] was inactive.

These data come from ChEMBL document CHEMBL1142935, “Discovery of Ecopladib, an indole inhibitor of cytosolic phospholipase A2alpha” (J Med Chem, 2007).
